# Laboratory results from ChEMBL document CHEMBL3872263, “Synthesis and biological evaluation of phosphate isosters of fosmidomycin and analogs as inhibitors of Escherichia coli and Mycobacterium smegmatis 1-deoxyxylulose 5-phosphate reductoisomerases” (Bioorg Med Chem, 2017).
# Tests used:
# [1] = Inhibition of Escherichia coli His6-tagged DXR preincubated for 2 mins in presence of NADPH followed by DXP substrate addition
# Outline: (§1)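 Recombinant His-tagged DXR was assayed at 37°C in 50 mM Tris/HCl pH 7.5 with 3 mM MgCl2 and 2 mM DTT. The enzyme was pre-incubated for 2 min with NADPH and the inhibitor at a range of concentrations, then DXP was added to start the reaction and residual activity was measured. IC50 was read from a plot of percent residual activity versus log inhibitor concentration.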
# Escherichia coli [2] = test: Growth inhibition of Escherichia coli XL1 blue at 160 nmol/disc incubated overnight by paper disc diffusion method; assay type: functional
# Outline: (§2)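 Paper disc diffusion assay on E. coli XL1 Blue grown in LB agar. 6 mm paper discs were impregnated with the stated amount of compound, and plates were incubated overnight at 37°C.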
# [3] = Inhibition of Mycobacterium smegmatis His6-tagged DXR preincubated for 2 mins in presence of NADPH followed by DXP substrate addition; set-up: species or system Mycolicibacterium smegmatis; outline: as §1
# Escherichia coli [4] = test: Growth inhibition of Escherichia coli XL1 blue at 400 nmol/disc incubated overnight by paper disc diffusion method; assay type: functional
# Outline: (§3)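 Paper disc diffusion on E. coli XL1 Blue growing on LB-agar; 6 mm paper discs impregnated with test compound at the stated amount per disc; plates incubated overnight at 37°C, then growth inhibition read.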
# Escherichia coli [5] = test: Growth inhibition of Escherichia coli XL1 blue at 2 nmol/disc incubated overnight by paper disc diffusion method; assay type: functional; outline: as §3
# Escherichia coli [6] = test: Activity at Escherichia coli DXR assessed as ratio of Kcat to Km […] in presence of NADPH by Lineweaver-burk plot method
# Escherichia coli [7] = test: Growth inhibition of Escherichia coli XL1 blue at 100 nmol/disc incubated overnight by paper disc diffusion method; assay type: functional; outline: as §2
# Escherichia coli [8] = test: Growth inhibition of fosmidomycin resistant Escherichia coli incubated overnight by paper disc diffusion method; assay type: functional
# Escherichia coli [9] = test: Growth inhibition of Escherichia coli XL1 blue at 80 nmol/disc incubated overnight by paper disc diffusion method; assay type: functional; outline: as §3
Compound,IC50 [1] [nM],IC50 [3] [nM],also measured
CN(O)C(=O)CCOP(=O)(O)O,46,233,diameter of the inhibition zone (DIZ) (Escherichia coli [2]): 20 mm
O=C(CCOP(=O)(O)O)NO,2600,9200,diameter of the inhibition zone (DIZ) (Escherichia coli [4]): <10 mm
O=C(CCCP(=O)(O)O)NO,170,–,diameter of the inhibition zone (DIZ) (Escherichia coli [4]): 12 mm
CC(=O)[C@@H](O)[C@H](O)CCP(=O)(O)O,–,–,kcat/Km (Escherichia coli [6]): 11700 M⁻¹ s⁻¹
CN(O)C(=O)CCCP(=O)(O)O,48,–,diameter of the inhibition zone (DIZ) (Escherichia coli [8]): 18 mm; diameter of the inhibition zone (DIZ) (Escherichia coli [9]): 30 mm
CC(=O)[C@@H](O)[C@H](O)COP(=O)(O)O,–,–,kcat/Km (Escherichia coli [6]): 412000 M⁻¹ s⁻¹
CC(=O)N(O)CCCP(=O)(O)O [FR-900098],4,–,diameter of the inhibition zone (DIZ) (Escherichia coli [5]): 32 mm

# Second part, led by results:
IC50 [1] [nM],IC50 [3] [nM],Compound,also measured
342,2100,O=CN(O)CCOP(=O)(O)O,diameter of the inhibition zone (DIZ) (Escherichia coli [2]): 24 mm
42,–,O=CN(O)CCCP(=O)(O)O [FOSMIDOMYCIN],diameter of the inhibition zone (DIZ) (Escherichia coli [5]): 34 mm
77,279,CC(=O)N(O)CCOP(=O)(O)O,diameter of the inhibition zone (DIZ) (Escherichia coli [7]): 27 mm
